Source: ChEMBL document CHEMBL3046913, “Feeding deterrence and contact toxicity of Stemona alkaloids-a source of potent natural insecticides” (2002)
Converted amounts (≈) assume the structure as drawn. The source made the active and inactive calls. The calls are words filed in the database; no cut-off is given here.

How the values were obtained:
[1] = system: Spodoptera littoralis; assay: Antifeedant activity against fifth instar larvae of Spodoptera littoralis assessed as inhibition of feeding without tasting treated leaf disk at 1 ug/cm2 after 24 hr by leaf disk choice assay; format: functional, organism-based
Summary of the method: (§1)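 Leaf disk choice test with fifth instar larvae (about 70 mg each). Lettuce disks of 1.33 cm2 were treated on the upper surface with pure compound at 1-0.001 µg/cm2 in MeOH; controls got solvent only. Two treated and two control disks were placed on moist filter paper with two larvae. Scoring was done when about 50% of control area (0.665 cm2) was eaten, 24 h maximum. Three trials in duplicate, six replicates.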

[2] = system: Spodoptera littoralis; assay: Insecticidal activity against neonate larvae of Spodoptera littoralis after 5 days; format: functional; settings: 120 h
Summary of the method: (§2)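 Chronic diet assay: neonate larvae (n = 20) from a lab colony were kept on artificial diet spiked via MeOH with eight concentrations of pure alkaloid (0.1-500 ppm). After 5 days in a moist chamber, dark, at 26 °C, survival and weight of survivors were compared with solvent-treated controls. LC50 and EC50 (50% growth inhibition) were derived by probit-log analysis. Run in triplicate.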

[3] = system: Spodoptera littoralis; assay: Antifeedant activity against fifth instar larvae of Spodoptera littoralis assessed as inhibition of feeding without tasting treated leaf disk at 0.01 ug/cm2 after 24 hr by leaf disk choice assay; format: functional, organism-based; summary of the method: as §1
[4] = system: Spodoptera littoralis; assay: Antifeedant activity against fifth instar larvae of Spodoptera littoralis assessed as inhibition of feeding without tasting treated leaf disk at 0.1 ug/cm2 after 24 hr by leaf disk choice assay; format: functional, organism-based; summary of the method: as §1
[5] = system: Spodoptera littoralis; assay: Antifeedant activity against fifth instar larvae of Spodoptera littoralis assessed as < 5% of total area of treated leaf disks in each petri dish consumed at 0.001 ug/cm2 after 24 hr by leaf disk choice assay; format: functional, organism-based; summary of the method: as §1
[6] = system: Spodoptera littoralis; assay: Toxicity in neonate larvae of Spodoptera littoralis at 133 ug/dm2 after 48 hr; format: functional, organism-based
Summary of the method: (§3)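 Contact toxicity: glass vials were coated with seven concentrations of test compound and the solvent evaporated. Twenty neonate larvae were held in the vials for 3 h, then given artificial diet. Survival was read at 48 h and LC50 derived by probit-log analysis. Run in triplicate or duplicate.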

[7] = system: Spodoptera littoralis; assay: Growth inhibition of neonate larvae of Spodoptera littoralis after 5 days; format: functional; settings: 120 h; summary of the method: as §2
[8] = system: Spodoptera littoralis; assay: Toxicity in neonate larvae of Spodoptera littoralis after 48 hr; format: functional; summary of the method: as §3
[9] = system: Spodoptera littoralis; assay: Antifeedant activity against fifth instar larvae of Spodoptera littoralis at 0.001 ug/cm2 after 24 hr by leaf disk choice assay; format: functional, organism-based; summary of the method: as §1
[10] = system: Spodoptera littoralis; assay: Toxicity in sixth instar larvae of Spodoptera littoralis assessed as survival at 100 ug/larvae treated directly into hemolymph after 48 hr
[11] = system: Spodoptera littoralis; assay: Antifeedant activity against fifth instar larvae of Spodoptera littoralis assessed as 5 to 20% of total area of treated leaf disks in each petri dish consumed at 0.01 ug/cm2 after 24 hr by leaf disk choice assay; format: functional, organism-based; summary of the method: as §1

C/C=C(\C)C(=O)O[C@H]1C[C@@H](OC(C)=O)[C@@]2(C(=O)OC)CO[C@H]3[C@@H](O)[C@@](C)([C@]45O[C@@]4(C)[C@@H]4C[C@H]5O[C@@H]5OC=C[C@@]54O)[C@H]4[C@]1(CO[C@]4(O)C(=O)OC)[C@@H]32 [AZADIRACHTIN A]
AFI [1]: Active
LC50 [2]: 8.2 µg/mL (≈ 11.4 µM)
AFI [3]: Active
AFI [4]: Active
AFI [5]: Active
AFI [6]: inactive

CC/C=C/[C@@]12[C@@H]3C[C@H]4[C@H]5[C@H](C)/C(=C6/OC(=O)C(C)=C6OC)O[C@]5(O3)[C@@H]1CCN42 [DIDEHYDROSTEMOFOLINE]
EC50 (50% growth inhibition) [7]: 0.46 µg/mL (≈ 1.19 µM)
LC50 [2]: 0.84 µg/mL (≈ 2.18 µM)
LC50 [8]: 1.01 microg/dm2

CC[C@@H]1[C@H]2CCCCN3[C@H]2[C@H](C[C@H]3[C@@H]2C[C@H](C)C(=O)O2)[C@@H]2[C@H]1OC(=O)[C@H]2C [TUBEROSTEMONINE]
AFI [9]: inactive
Survival [10]: 100%
AFI [1]: Active
AFI [11]: Active
LC50 [2]: > 500 µg/mL
AFI [4]: Active
AFI [6]: inactive

CC[C@H](O)C[C@@]12[C@@H]3C[C@H]4[C@H]5[C@H](C)/C(=C6/OC(=O)C(C)=C6OC)O[C@]5(O3)[C@H]1CCN42 [2'-HYDROXYSTEMOFOLINE]
EC50 (50% growth inhibition) [7]: 38.5 µg/mL (≈ 95.3 µM)
LC50 [2]: 30.3 µg/mL (≈ 75.2 µM)

CCCC[C@@]12C3CCN1[C@H]1C[C@H]2O[C@@]32O/C(=C3\OC(=O)C(C)=C3OC)[C@@H](C)[C@H]12 [STEMOFOLINE]
EC50 (50% growth inhibition) [7]: 1.46 µg/mL (≈ 3.77 µM)
LC50 [2]: 2.04 µg/mL (≈ 5.26 µM)
LC50 [8]: 0.59 microg/dm2
